In ChEMBL document CHEMBL5352471, “Design, synthesis, and pharmacological evaluations of pyrrolo[1,2-a]quinoxaline-based derivatives as potent and selective sirt6 activators” (Eur J Med Chem, 2023):
Calls of active or inactive are those of the source. The rule behind the calls is not given here.

How the values were obtained:
[1] = molecular target: T1, NAD-dependent protein deacylase sirtuin-6 (Homo sapiens, UniProt Q8N6T7); experiment: Activation of recombinant SIRT6 (unknown origin) deacetylase activity using fluoro peptide as substrate by microplate reader analysis
[2] = Cytotoxicity against human A549-ACE2 cells assessed as inhibition of cell growth measured for 48 hrs; assay type: functional
[3] = molecular target: NAD-dependent protein deacylase sirtuin-5, mitochondrial (Homo sapiens) (UniProt Q9NXA8); experiment: Activation of human SIRT5 (unknown origin) desuccinylation activity using fluorogenic substrate measured upto 120 mins by microplate reader analysis
SARS-CoV-2 = experiment: Antiviral activity against SARS-CoV-2 infected in human A549-ACE2 cells assessed as viral growth inhibition; assay type: functional, organism-based; details: Severe acute respiratory syndrome coronavirus 2, A549-ACE2
[4] = molecular target: T2, NAD-dependent protein deacetylase sirtuin-1 (Homo sapiens) (UniProt Q96EB6); experiment: Activation of human SIRT1 (unknown origin) deacetylation activity using fluorogenic substrate measured upto 120 mins by microplate reader analysis
T2 sequence (whole entry): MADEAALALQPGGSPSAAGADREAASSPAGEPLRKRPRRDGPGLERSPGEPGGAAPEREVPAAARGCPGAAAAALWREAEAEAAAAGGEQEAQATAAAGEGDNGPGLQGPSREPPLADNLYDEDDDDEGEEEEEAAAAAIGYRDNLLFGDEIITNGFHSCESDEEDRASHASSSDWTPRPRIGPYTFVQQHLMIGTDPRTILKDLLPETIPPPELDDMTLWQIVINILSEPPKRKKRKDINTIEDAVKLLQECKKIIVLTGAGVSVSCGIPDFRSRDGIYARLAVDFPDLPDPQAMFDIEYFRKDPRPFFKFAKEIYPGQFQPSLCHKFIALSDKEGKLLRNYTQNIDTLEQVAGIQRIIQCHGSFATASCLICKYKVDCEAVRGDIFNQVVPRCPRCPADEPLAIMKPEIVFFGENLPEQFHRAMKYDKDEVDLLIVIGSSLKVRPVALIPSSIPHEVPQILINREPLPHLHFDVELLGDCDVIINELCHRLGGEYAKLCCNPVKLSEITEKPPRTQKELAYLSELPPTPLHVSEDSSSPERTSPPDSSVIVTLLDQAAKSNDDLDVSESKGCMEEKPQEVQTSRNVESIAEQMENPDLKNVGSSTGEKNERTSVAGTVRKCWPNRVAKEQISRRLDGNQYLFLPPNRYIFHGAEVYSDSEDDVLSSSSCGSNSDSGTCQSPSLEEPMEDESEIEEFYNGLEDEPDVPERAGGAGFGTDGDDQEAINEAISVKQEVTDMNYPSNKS
In short: (§1)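 Recombinant Sirt1 or Sirt2 was assayed with a kit fluoro-substrate peptide (0.1 mM stock), NAD+ (8 mM stock) and developer in a 25 µL reaction at room temperature. Fluorescence was read over 125 min, at Ex/Em 350/450 nm for Sirt1 and 490/530 nm for Sirt2.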

[5] = molecular target: T3, NAD-dependent protein deacetylase sirtuin-2 (Homo sapiens) (UniProt Q8IXJ6); experiment: Activation of human SIRT2 (unknown origin) deacetylation activity using fluorogenic substrate measured upto 120 mins by microplate reader analysis; in short: as §1
T3 sequence (whole entry): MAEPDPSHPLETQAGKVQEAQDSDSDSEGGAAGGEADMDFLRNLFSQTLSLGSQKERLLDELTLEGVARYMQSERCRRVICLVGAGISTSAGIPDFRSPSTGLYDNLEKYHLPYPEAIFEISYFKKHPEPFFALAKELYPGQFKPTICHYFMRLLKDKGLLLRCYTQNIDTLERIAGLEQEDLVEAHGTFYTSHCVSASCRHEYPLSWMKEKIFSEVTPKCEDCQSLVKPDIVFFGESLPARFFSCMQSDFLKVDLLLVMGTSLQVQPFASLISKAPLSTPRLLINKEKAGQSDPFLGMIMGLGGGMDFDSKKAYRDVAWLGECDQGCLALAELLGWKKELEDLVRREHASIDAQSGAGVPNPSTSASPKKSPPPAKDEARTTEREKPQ

[6] = molecular target: T1, NAD-dependent protein deacylase sirtuin-6; experiment: Activation of his6-tagged SIRT6 (unknown origin) assessed as fold activation using H3K9Ac peptide substrate incubated for 30 mins; details: filed as activator
[7] = molecular target: T1, NAD-dependent protein deacylase sirtuin-6; experiment: Activation of SIRT6 (unknown origin) deacetylase activity assessed as fold activation; details: filed as activator
In short: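 Recombinant Sirt6 was run in a fluorometric activity kit (FDL-type deacetylation) with a fluoro-substrate peptide (0.1 mM stock), NAD+ (8 mM stock) and developer in a 25 µL reaction at room temperature. Compounds were tested at 100 and 30 µM. Fluorescence was read at Ex/Em 490/530 nm over 125 min. Fold activation is given as mean ± SD from at least two independent experiments.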

[8] = molecular target: T1, NAD-dependent protein deacylase sirtuin-6; experiment: Activation of SIRT6 (unknown origin) deacetylase activity assessed as fold increase in maximal activation; details: filed as activator
[9] = Oral bioavailability in C57BL/6J mouse at 20 to 30 mg/kg, iv measured upto 24 hrs by LC-MS/MS analysis; assay type: ADME, organism-based; details: in vivo, dose 20-30 mg/kg

T1 sequence (Q8N6T7 whole entry): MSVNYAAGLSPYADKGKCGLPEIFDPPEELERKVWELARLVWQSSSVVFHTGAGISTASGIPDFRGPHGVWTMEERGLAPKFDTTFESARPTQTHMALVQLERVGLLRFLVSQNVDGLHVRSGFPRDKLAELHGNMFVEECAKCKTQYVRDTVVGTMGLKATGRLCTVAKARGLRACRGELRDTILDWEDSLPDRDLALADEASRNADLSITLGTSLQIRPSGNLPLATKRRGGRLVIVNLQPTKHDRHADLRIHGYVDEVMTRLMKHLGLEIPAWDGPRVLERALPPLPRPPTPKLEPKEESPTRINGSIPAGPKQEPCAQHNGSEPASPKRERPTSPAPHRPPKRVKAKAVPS
Chain of NAD-dependent protein deacylase sirtuin-5, mitochondrial (Homo sapiens) (Q9NXA8 37-310 limits assumed): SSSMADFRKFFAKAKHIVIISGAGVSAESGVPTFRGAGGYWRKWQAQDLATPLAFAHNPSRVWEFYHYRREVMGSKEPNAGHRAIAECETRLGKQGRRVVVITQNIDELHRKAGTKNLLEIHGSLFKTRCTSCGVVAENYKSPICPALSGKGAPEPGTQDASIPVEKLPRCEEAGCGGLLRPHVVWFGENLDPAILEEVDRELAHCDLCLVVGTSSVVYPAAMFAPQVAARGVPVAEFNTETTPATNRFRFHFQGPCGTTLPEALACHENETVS

CN(C)CCN1CCN(c2ncccc2C2Nc3ccccc3-n3cccc32)CC1 (stereo not drawn)
EC50 [1]: 48.8 µM
CC50 [2]: > 50 µM
Activity [3]: inactive
EC50 (SARS-CoV-2): 9.3 µM
Activity [4]: inactive
Activity ([4]; filed as activator): Active
Activity [5]: inactive

CCCCCCCC/C=C\CCCCCCCC(=O)NCCO
fold change (FC) [6]: 2.1

O=C(O)c1ccc2c(c1)C(=O)N(c1ccc(N(C(=O)c3c(Cl)cc(Cl)cc3Cl)C(=O)c3c(Cl)cc(Cl)cc3Cl)c(Cl)c1)C2=O
fold change (FC) [7]: 4

c1cncc(C2Nc3ccccc3-n3cccc32)c1 (stereo not drawn)
CC50 [2]: > 50 µM
EC50 (SARS-CoV-2): 50 µM
fold change (FC) [8]: 2

Cc1cc(F)c(Br)cc1NS(=O)(=O)c1ccc(NS(=O)(=O)c2cc(Cl)cc(Cl)c2)cc1CN1CCOC[C@H]1C
bioavailability [9]: 93%
